# Measurements as given in ChEMBL document CHEMBL1123505, “Synthesis, structure, and antitumor activity of N-salicyloyl-N'-(2-furylthiocarbonyl)hydrazine and its copper(II) complex” (1986).
# Columns and labels:
# Format in all cases: functional
# [1] = system: Mus musculus; assay: Antitumor activity expressed as mean life span of nonsurvivors in days (T/C) was tested against fibrosarcoma at the dosage of 25 mg/kg (ip); 40/28
# In short: (§1)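 On day 3 after transplantation they received a single ip or sc dose of compound freshly suspended in 0.89% saline. Saline-injected controls were used, with 5–10 mice per group. Mean life span of treated nonsurvivors is shown against untreated controls, excluding mice surviving ≥6 months.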
# [2] = system: Mus musculus; assay: Antitumor activity against fibrosarcoma infected mice at the dosage of 50 mg/kg (ip) and expressed as no. of mice injected; T/C= 8/8
# [3] = system: Mus musculus; assay: Antitumor activity expressed as %T/C was tested against fibrosarcoma at the dosage of 25 mg/Kg (sc)
# In short: (§2)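 Fibrosarcoma: 4 × 10⁶ cells were given sc to C₃H/He mice, 25–30 g. A single ip or sc dose in 0.89% saline followed on day three, with saline-injected controls. Mean life span of nonsurvivors excludes mice surviving 6 months or more, which were counted as tumour-free. T/C% is treated mean survival, excluding tumour-free survivors, divided by untreated mean life span ×100.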
# [4] = system: Mus musculus; assay: Antitumor activity expressed as %T/C was tested against Dalton's lymphoma at the dosage of 2 mg/Kg (ip)
# In short: (§3)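 Dalton's lymphoma: 2 × 10⁷ ascites cells were given ip to DbA mice, 18–20 g. A single ip dose in 0.89% saline followed on day two, with saline-injected controls. Mean life span was calculated excluding mice that survived 6 months or more. T/C% is the mean survival of treated mice, excluding tumour-free survivors, divided by the mean life span of untreated mice ×100.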
# [5] = system: Mus musculus; assay: Antitumor activity against fibrosarcoma infected mice at the dosage of 5 mg/kg (sc) and expressed as no. of mice injected; T/C= 7/7
# [6] = system: Mus musculus; assay: Antitumor activity expressed as the no. of mice surviving >6 months was tested against fibrosarcoma at the dosage of 10 mg/kg (ip)
# In short: (§4)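 Fibrosarcoma was established by sc inoculation of 4 × 10⁶ cells in mice. On day 3 they received a single ip or sc injection of compound freshly suspended in 0.89% saline, with 5–10 mice per group. The count is of mice surviving 6 months or more after treatment, scored as tumor-free, with the percentage of the group also given.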
# [7] = system: Mus musculus; assay: Antitumor activity against Dalton's lymphoma infected mice at the dosage of 10 mg/kg (ip) and expressed as no. of mice injected; T/C= 5/5
# [8] = system: Mus musculus; assay: Antitumor activity expressed as mean life span of nonsurvivors in days (T/C) was tested against fibrosarcoma at the dosage of 10 mg/kg (sc); 37/27; in short: as §1
# [9] = system: Mus musculus; assay: Antitumor activity expressed as average body weight change was tested against fibrosarcoma at the dosage of 25 mg/kg (Ip)
# In short: (§5)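 Fibrosarcoma-bearing C₃H/He mice (4 × 10⁶ cells sc) received a single ip or sc dose in 0.89% saline on day three after transplant; controls received saline. The day of injection was taken as day zero. Mice were weighed on alternate days up to 4 weeks. Values are average % weight change from the day of treatment to day 21.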
# [10] = system: Mus musculus; assay: Antitumor activity expressed as the no. of mice surviving >6 months was tested against fibrosarcoma at the dosage of 5 mg/kg (ip); in short: as §4
# [11] = system: Mus musculus; assay: Antitumor activity expressed as the no. of mice surviving >6 months was tested against fibrosarcoma at the dosage of 50 mg/kg (ip); in short: as §4
# [12] = system: Mus musculus; assay: Antitumor activity expressed as mean life span of nonsurvivors in days (T/C) was tested against Dalton's lymphoma at the dosage of 25 mg/kg (ip); 41/21
# [13] = system: Mus musculus; assay: Antitumor activity expressed as %T/C was tested against fibrosarcoma at the dosage of 10 mg/Kg (sc); in short: as §2
# [14] = system: Mus musculus; assay: Antitumor activity expressed as %T/C was tested against fibrosarcoma at the dosage of 25 mg/Kg (ip); in short: as §2
# [15] = system: Mus musculus; assay: Antitumor activity against fibrosarcoma infected mice at the dosage of 25 mg/kg (sc) and expressed as no. of mice injected; T/C= 8/9
# [16] = system: Mus musculus; assay: Antitumor activity against fibrosarcoma infected mice at the dosage of 10 mg/kg (sc) and expressed as no. of mice injected; T/C= 8/7
# [17] = system: Mus musculus; assay: Antitumor activity expressed as %T/C was tested against fibrosarcoma at the dosage of 5 mg/Kg (sc); in short: as §2
# [18] = system: Mus musculus; assay: Antitumor activity expressed as average body weight change was tested against fibrosarcoma at the dosage of 50 mg/kg (Ip); in short: as §5
# [19] = system: Mus musculus; assay: Antitumor activity expressed as average body weight change was tested against fibrosarcoma at the dosage of 5 mg/kg (Ip); in short: as §5
# [20] = system: Mus musculus; assay: Antitumor activity expressed as the no. of mice surviving >6 months was tested against fibrosarcoma at the dosage of 25 mg/kg (sc); in short: as §4
# [21] = system: Mus musculus; assay: Antitumor activity against fibrosarcoma infected mice at the dosage of 5 mg/kg (ip) and expressed as no. of mice injected; T/C= 8/6
# [22] = system: Mus musculus; assay: Antitumor activity expressed as average body weight change was tested against fibrosarcoma at the dosage of 10 mg/kg (Ip); in short: as §5
# [23] = system: Mus musculus; assay: Antitumor activity expressed as %T/C was tested against Dalton's lymphoma at the dosage of 10 mg/Kg (ip); in short: as §3
# [24] = system: Mus musculus; assay: Antitumor activity expressed as %T/C was tested against Dalton's lymphoma at the dosage of 25 mg/Kg (ip); in short: as §3
# [25] = system: Mus musculus; assay: Antitumor activity expressed as average body weight change was tested against fibrosarcoma at the dosage of 5 mg/kg (sc); in short: as §5
# [26] = system: Mus musculus; assay: Antitumor activity expressed as mean life span of nonsurvivors in days (T/C) was tested against Dalton's lymphoma at the dosage of 10 mg/kg (ip); 33/21
# [27] = system: Mus musculus; assay: Antitumor activity expressed as mean life span of nonsurvivors in days (T/C) was tested against fibrosarcoma at the dosage of 50 mg/kg (ip); 45/27; in short: as §1
# [28] = system: Mus musculus; assay: Antitumor activity expressed as average body weight change was tested against fibrosarcoma at the dosage of 25 mg/kg (sc); in short: as §5
# [29] = system: Mus musculus; assay: Antitumor activity expressed as %T/C was tested against fibrosarcoma at the dosage of 50 mg/Kg (ip); in short: as §2
# [30] = system: Mus musculus; assay: Antitumor activity expressed as mean life span of nonsurvivors in days (T/C) was tested against Dalton's lymphoma at the dosage of 2 mg/kg (ip); 27/21
# [31] = system: Mus musculus; assay: Antitumor activity expressed as average body weight change was tested against fibrosarcoma at the dosage of 10 mg/kg (sc); in short: as §5
# [32] = system: Mus musculus; assay: Antitumor activity against fibrosarcoma infected mice at the dosage of 25 mg/kg (ip) and expressed as no. of mice injected; T/C= 10/10
# [33] = system: Mus musculus; assay: Antitumor activity against fibrosarcoma infected mice at the dosage of 10 mg/kg (ip) and expressed as no. of mice injected; T/C= 6/6
# [34] = system: Mus musculus; assay: Antitumor activity expressed as the no. of mice surviving >6 months was tested against fibrosarcoma at the dosage of 25 mg/kg (ip); in short: as §4
# [35] = system: Mus musculus; assay: Antitumor activity against Dalton's lymphoma infected mice at the dosage of 25 mg/kg (ip) and expressed as no. of mice injected; T/C= 5/5
# [36] = system: Mus musculus; assay: Antitumor activity expressed as %T/C was tested against fibrosarcoma at the dosage of 5 mg/Kg (ip); in short: as §2
# [37] = system: Mus musculus; assay: Antitumor activity expressed as %T/C was tested against fibrosarcoma at the dosage of 10 mg/Kg (ip); in short: as §2
# [38] = system: Mus musculus; assay: Antitumor activity expressed as mean life span of nonsurvivors in days (T/C) was tested against fibrosarcoma at the dosage of 10 mg/kg (ip); 38/26; in short: as §1
# [39] = system: Mus musculus; assay: Antitumor activity against Dalton's lymphoma infected mice at the dosage of 2 mg/kg (ip) and expressed as no. of mice injected; T/C= 5/5
# [40] = system: Mus musculus; assay: Antitumor activity expressed as mean life span of nonsurvivors in days (T/C) was tested against fibrosarcoma at the dosage of 25 mg/kg (sc); 41/26; in short: as §1
# [41] = system: Mus musculus; assay: Antitumor activity expressed as mean life span of nonsurvivors in days (T/C) was tested against fibrosarcoma at the dosage of 5 mg/kg (sc); 36/26; in short: as §1
# [42] = system: Mus musculus; assay: Antitumor activity expressed as mean life span of nonsurvivors in days (T/C) was tested against fibrosarcoma at the dosage of 5 mg/kg (ip); 41/27; in short: as §1
smiles,measurement,setting,value
O=C(NN=C(S)c1ccco1)c1ccccc1O,T/C,[1],40 days
same,T/C,[2],8
same,T/C,[3],158%
same,T/C,[4],128%
same,T/C,[5],7
same,No. of mice surviving >6 months,[6],3
same,T/C,[7],5
same,T/C,[8],37 days
same,Average body weight change,[9],7.88%
same,No. of mice surviving >6 months,[10],4
same,No. of mice surviving >6 months,[11],6
same,T/C,[12],41 days
same,T/C,[13],137%
same,T/C,[14],143%
same,T/C,[15],8
same,T/C,[16],8
same,T/C,[17],139%
same,Average body weight change,[18],2.65%
same,Average body weight change,[19],15.1%
same,No. of mice surviving >6 months,[20],6
same,T/C,[21],8
same,Average body weight change,[22],11.27%
same,T/C,[23],157%
same,T/C,[24],195%
same,Average body weight change,[25],11.62%
same,T/C,[26],33 days
same,T/C,[27],45 days
same,Average body weight change,[28],9.96%
same,T/C,[29],167%
same,T/C,[30],27 days
same,Average body weight change,[31],12.31%
same,T/C,[32],10
same,T/C,[33],6
same,No. of mice surviving >6 months,[34],5
same,T/C,[35],5
same,T/C,[36],152%
same,T/C,[37],146%
same,T/C,[38],38 days
same,T/C,[39],5
same,T/C,[40],41 days
same,T/C,[41],36 days
same,T/C,[42],41 days
